Laboratory results reported in ChEMBL document CHEMBL4732237, “Discovery of 4-alkoxy-2-aryl-6,7-dimethoxyquinolines as a new class of topoisomerase I inhibitors endowed with potent in vitro anticancer activity” (2021).

system: NCI-H322M; test: Growth inhibition of human NCI-H322M cells at 10 uM incubated for 48 hrs by sulforhodamine B assay relative to control; type: functional; details: read-out: GI
In short: (§1)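 NCI one-dose screen. Cells grown in RPMI 1640 with 5% FBS and 2 mM L-glutamine, plated and incubated 24 h at 37 °C, 5% CO2. DMSO-dissolved drug added, then 48 h further incubation. Adherent cells fixed with cold TCA, suspension cells fixed after settling. Stained with 0.4% SRB, absorbance read at 515 nm. Reported as percent growth relative to no-drug control and time-zero cell number.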

Question: `COc1cc2nc(-c3ccc(Cl)cc3)cc(OCCN3CCCC3)c2cc1OC` was tested. Which inhibition of growth at 10 µM did it give?
Answer: 3%

system: SK-MEL-28; test: Growth inhibition of human SK-MEL-28 cells at 10 uM incubated for 48 hrs by sulforhodamine B assay relative to control; type: functional; details: read-out: GI; in short: as §1

Question: How did the inhibition of growth at 10 µM turn out when `COc1cc2nc(-c3ccc(Cl)cc3)cc(OCCN3CCCC3)c2cc1OC` was run?
Answer: 3%

system: NCI-H522; test: Growth inhibition of human NCI-H522 cells at 10 uM incubated for 48 hrs by sulforhodamine B assay relative to control; type: functional; details: read-out: GI; in short: as §1

Question: How did the inhibition of growth at 10 µM turn out when `COc1cc2nc(-c3ccc(Cl)cc3)cc(OCCN3CCCC3)c2cc1OC` was run?
Answer: 3%

system: OVCAR-4; test: Growth inhibition of human OVCAR-4 cells at 10 uM incubated for 48 hrs by sulforhodamine B assay relative to control; type: functional; details: read-out: GI; in short: as §1

Question: Which inhibition of growth at 10 µM does the source give for `COc1cc2nc(-c3ccc(Cl)cc3)cc(OCCN3CCCC3)c2cc1OC` here?
Answer: 3%

system: TK-10; test: Growth inhibition of human TK-10 cells at 10 uM incubated for 48 hrs by sulforhodamine B assay relative to control; type: functional; details: read-out: GI
In short: (§2)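 NCI one-dose screen across a 59-line panel. Cells were grown in RPMI 1640 with 5% FBS and 2 mM L-glutamine, plated and pre-incubated 24 h, then exposed to drug for 48 h at 37 °C, 5% CO2. Adherent cells were fixed with cold TCA (10% final), stained with 0.4% SRB in 1% acetic acid and read at 515 nm. Result is percent growth relative to no-drug control and time-zero cell count.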

Question: With `COc1cc2nc(-c3ccc(Cl)cc3)cc(OCCN3CCCC3)c2cc1OC` as the compound, how does the inhibition of growth at 10 µM read?
Answer: 3%

system: Malme-3M; test: Growth inhibition of human Malme-3M cells at 10 uM incubated for 48 hrs by sulforhodamine B assay relative to control; type: functional; details: read-out: GI; in short: as §1

Question: How did the inhibition of growth at 10 µM turn out when `COc1cc2nc(-c3ccc(Cl)cc3)cc(OCCN3CCCC3)c2cc1OC` was run?
Answer: 3%

system: SNB-19; test: Growth inhibition of human SNB-19 cells at 10 uM incubated for 48 hrs by sulforhodamine B assay relative to control; type: functional; details: read-out: GI; in short: as §1

Question: How did the inhibition of growth at 10 µM turn out when `COc1cc2nc(-c3ccc(Cl)cc3)cc(OCCN3CCCC3)c2cc1OC` was run?
Answer: 3%

system: EKVX; test: Growth inhibition of human EKVX cells at 10 uM incubated for 48 hrs by sulforhodamine B assay relative to control; type: functional; details: read-out: GI
In short: (§3)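 NCI-60 single-dose screen. Cells were grown in RPMI 1640 with 5% FBS and 2 mM L-glutamine and plated 24 h before drug addition. Compound was added at one concentration in DMSO-derived medium and incubated for 48 h at 37 °C in 5% CO2. Read-out was SRB protein stain at 515 nm. Result is percent growth versus the no-drug control and the time-zero cell count; values below 0 indicate lethality.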

Question: Which inhibition of growth at 10 µM does the source give for `COc1cc2nc(-c3ccc(Cl)cc3)cc(OCCN3CCCC3)c2cc1OC` here?
Answer: 3%

system: SR; test: Growth inhibition of human SR cells at 10 uM incubated for 48 hrs by sulforhodamine B assay relative to control; type: functional; details: read-out: GI; in short: as §1

Question: How did the inhibition of growth at 10 µM turn out when `COc1cc2nc(-c3ccc(Cl)cc3)cc(OCCN3CCCC3)c2cc1OC` was run?
Answer: 3%

system: SK-MEL-5; test: Growth inhibition of human SK-MEL-5 cells at 10 uM incubated for 48 hrs by sulforhodamine B assay relative to control; type: functional; details: read-out: GI; in short: as §1

Question: Which inhibition of growth at 10 µM does the source give for `COc1cc2nc(-c3ccc(Cl)cc3)cc(OCCN3CCCC3)c2cc1OC` here?
Answer: 3%

system: MDA-MB-435; test: Growth inhibition of human MDA-MB-435 cells at 10 uM incubated for 48 hrs by sulforhodamine B assay relative to control; type: functional; details: read-out: GI; in short: as §3

Question: For `COc1cc2nc(-c3ccc(Cl)cc3)cc(OCCN3CCCC3)c2cc1OC`, which inhibition of growth at 10 µM is on record?
Answer: 3%

system: HL-60(TB); test: Growth inhibition of human HL-60(TB) cells at 10 uM incubated for 48 hrs by sulforhodamine B assay relative to control; type: functional; details: read-out: GI
In short: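 NCI-60 one-dose screen: same culture, 48 h drug exposure and SRB read-out. Reported as percent growth relative to no-drug control and to time-zero cell number; 0–100 means growth inhibition, below 0 means lethality.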

Question: Which inhibition of growth at 10 µM does the source give for `COc1cc2nc(-c3ccc(Cl)cc3)cc(OCCN3CCCC3)c2cc1OC` here?
Answer: 3%

system: OVCAR-5; test: Growth inhibition of human OVCAR-5 cells at 10 uM incubated for 48 hrs by sulforhodamine B assay relative to control; type: functional; details: read-out: GI; in short: as §1

Question: For `COc1cc2nc(-c3ccc(Cl)cc3)cc(OCCN3CCCC3)c2cc1OC`, which inhibition of growth at 10 µM is on record?
Answer: 3%

system: SNB-75; test: Growth inhibition of human SNB-75 cells at 10 uM incubated for 48 hrs by sulforhodamine B assay relative to control; type: functional; details: read-out: GI; in short: as §1

Question: Which inhibition of growth at 10 µM does the source give for `COc1cc2nc(-c3ccc(Cl)cc3)cc(OCCN3CCCC3)c2cc1OC` here?
Answer: 3%

system: HOP-62; test: Growth inhibition of human HOP-62 cells at 10 uM incubated for 48 hrs by sulforhodamine B assay relative to control; type: functional; details: read-out: GI; in short: as §3

Question: How did the inhibition of growth at 10 µM turn out when `COc1cc2nc(-c3ccc(Cl)cc3)cc(OCCN3CCCC3)c2cc1OC` was run?
Answer: 3%

system: SF-539; test: Growth inhibition of human SF-539 cells at 10 uM incubated for 48 hrs by sulforhodamine B assay relative to control; type: functional; details: read-out: GI; in short: as §1

Question: `COc1cc2nc(-c3ccc(Cl)cc3)cc(OCCN3CCCC3)c2cc1OC` was tested. Which inhibition of growth at 10 µM did it give?
Answer: 3%

system: NCI-H23; test: Growth inhibition of human NCI-H23 cells at 10 uM incubated for 48 hrs by sulforhodamine B assay relative to control; type: functional; details: read-out: GI; in short: as §1

Question: For `COc1cc2nc(-c3ccc(Cl)cc3)cc(OCCN3CCCC3)c2cc1OC`, which inhibition of growth at 10 µM is on record?
Answer: 3%

system: SW-620; test: Growth inhibition of human SW-620 cells at 10 uM incubated for 48 hrs by sulforhodamine B assay relative to control; type: functional; details: read-out: GI; in short: as §2

Question: For `COc1cc2nc(-c3ccc(Cl)cc3)cc(OCCN3CCCC3)c2cc1OC`, which inhibition of growth at 10 µM is on record?
Answer: 3%
